Measurements of several laboratories.
Compare with care: the assays were run in different laboratories.
DRD1: D(1A) dopamine receptor (DRD1, Homo sapiens, UniProt P21728)
BCHE: Cholinesterase (BCHE, Equus caballus, UniProt P81908)
SLC6A4: Sodium-dependent serotonin transporter (SLC6A4, Homo sapiens, UniProt P31645)

| SMILES | target | test | setting | IC50 [µM] |
| --- | --- | --- | --- | --- |
| CN1C[C@H](C(=O)N[C@]2(C)O[C@@]3(O)[C@@H]4CCCN4C(=O)[C@H](Cc4ccccc4)N3C2=O)C[C@@H]2c3cccc4[nH]cc(c34)C[C@H]21 | DRD1 | ligand displacement, radioligand |  | 4.81 |
| C#CCNc1nc(NCCCCC2CCN(Cc3ccccc3)CC2)c(C#N)c(-c2ccccc2)c1C#N | BCHE | enzyme activity, inhibitor, Ellman |  | 0.61 |
| C[C@H](N)Cn1ncc2ccc3c(c21)CCCO3 | DRD1 | ligand displacement, radioligand |  | 138 |
| CC=C1[C@H]2C=C(C)C[C@]1(N)c1cc(C#N)c(=O)[nH]c1C2 | BCHE | enzyme activity, inhibitor, Ellman |  | 1050 |
| CCOc1ccc(C=NNC(=S)NCC(=O)c2ccc(Cl)cc2)cc1 | BCHE | enzyme activity, inhibitor, Ellman |  | 334 |
| NC(=O)N1C[C@@H](CCN2CC=C(c3c[nH]c4cc(Cl)ccc34)CC2)c2ccccc21 | SLC6A4 | ligand displacement, radioligand | cell membranes | 0.169 |
| O=C(CNC(=S)NN=Cc1ccc([N+](=O)[O-])cc1)c1ccc([N+](=O)[O-])cc1 | BCHE | enzyme activity, inhibitor, Ellman |  | 326 |
| CC=C1[C@H]2C=C(C)C[C@]1(N)c1cc(OC)c(=O)[nH]c1C2 | BCHE | enzyme activity, inhibitor, Ellman |  | 599 |
| CC(=O)N1C[C@H](CCN2CC=C(c3c[nH]c4cc(Cl)ccc34)CC2)c2ccccc21 | SLC6A4 | ligand displacement, radioligand | cell membranes | 0.0818 |
| O=P(O)(O)Oc1cccc(OP(=O)(O)O)c1 | Signal transducer and activator of transcription 5A, SH2 (Homo sapiens, UniProt P42229) | ligand displacement, FP |  | 50 |
| CC=C1[C@H]2C=C(C)C[C@]1(N)c1cc(OCC)c(=O)[nH]c1C2 | BCHE | enzyme activity, inhibitor, Ellman |  | 253 |
| CCn1cnc2c(Nc3cccc(Cl)c3)nc(N[C@@H]3CCCC[C@@H]3N)nc21 | Ribosomal protein S6 kinase alpha-3, N-terminal kinase domain (RPS6KA3, Homo sapiens, UniProt P51812) | enzyme activity, inhibitor, FP |  | 1 |
| CC=C1[C@H]2C=C(C)C[C@]1(N)c1cc(I)c(=O)[nH]c1C2 | BCHE | enzyme activity, inhibitor, Ellman |  | 325 |
| NC(N)=S | Urease (Canavalia ensiformis, UniProt P07374) | enzyme activity, inhibitor |  | 8.83 |
